We go through one compound from ChEMBL document CHEMBL1128432, “Structure-activity relationships for inhibition of type 1 and 2 human 5 alpha-reductase and human adrenal 3 beta-hydroxy-delta 5-steroid dehydrogenase/3-keto-delta 5-steroid isomerase by 6-azaandrost-4-en-3-ones: optimization of the C17 substituent” (J Med Chem, 1995).

Series [1] concerns the target T1, 3-oxo-5-alpha-steroid 4-dehydrogenase 2 (Homo sapiens, UniProt P31213).
T1 sequence (P31213 whole entry): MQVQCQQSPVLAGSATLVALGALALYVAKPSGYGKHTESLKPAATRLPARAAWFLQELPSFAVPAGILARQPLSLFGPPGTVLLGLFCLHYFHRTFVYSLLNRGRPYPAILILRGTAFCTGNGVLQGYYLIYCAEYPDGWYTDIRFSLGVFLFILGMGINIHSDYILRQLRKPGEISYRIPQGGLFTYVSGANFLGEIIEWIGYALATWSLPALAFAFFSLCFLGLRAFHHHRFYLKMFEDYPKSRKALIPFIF
The series can be described thus: Inhibitory activity measured on human steroid 5-alpha-reductase type 2.

The nature of series [2]: Plasma half life in beagles after iv administration of 5 mg/kg. It counts as ADME, organism-based, Canis lupus familiaris. Further details: dose 5 mg/kg, route intravenous. The conditions noted are these: beagle, dog. Summed up:
(§1)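 Male beagles dosed intravenously (5 mg/kg for these lines), 2–5 animals. Blood half-life measured in hours after iv dosing; % bioavailability reported alongside.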

The nature of series [3]: Inhibition of recombinant human adrenal 3-beta-hydroxy-delta-5-steroid dehydrogenase.
The next series relates to Rattus norvegicus. Kind of series: % reduction in prostate weight when compared with T-treated controls was measured in castrated rat at 10 mg/kg/day po administration. The class given is functional, Prostate gland. Put shortly:
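Castrated male rats, 8 per group, given 10 mg/kg/day orally alongside testosterone. The readout is ventral prostate weight reduction versus testosterone-treated controls, expressed relative to finasteride run as an internal standard in each experiment.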

Series [4] is described as follows: Bioavailability in dog (Beagle) at t1/2 (dose 5 mg/kg i.v.). The class given is ADME, organism-based, Canis lupus familiaris. The conditions noted are these: in vivo, iv, 5 mg/kg. Put shortly:
as §1

In series [5] the target is T2, 3-oxo-5-alpha-steroid 4-dehydrogenase 1 (Homo sapiens, UniProt P18405).
T2 sequence (P18405 whole entry): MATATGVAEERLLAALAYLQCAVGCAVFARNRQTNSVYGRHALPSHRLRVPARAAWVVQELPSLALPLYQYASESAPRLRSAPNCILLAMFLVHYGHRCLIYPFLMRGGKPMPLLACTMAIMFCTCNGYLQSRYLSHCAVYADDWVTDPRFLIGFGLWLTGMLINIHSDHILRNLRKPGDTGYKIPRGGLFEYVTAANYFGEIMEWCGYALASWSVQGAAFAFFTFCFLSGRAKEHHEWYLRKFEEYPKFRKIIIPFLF
The series can be described thus: Inhibition of recombinant steroid 5-alpha-reductase type I.

pIC50, pKi: −log10 of the molar value.

In turn, `C[C@]12CCC(=O)C(Cl)=C1NCC1C2CC[C@@]2(C)C1CC[C@@H]2C(=O)NC1(c2ccc(Cl)cc2)CCCC1` (stereo partly specified) gave a pIC50 in series [1] greater than 10.00. In addition, in series [2], the half-life is 19 h. In addition, the pKi in series [3] was 6.31; in series [5] it was 9.22. For the same compound, in the series on Rattus norvegicus, the “Reduction of prostate weight” value was determined as 49%. Further, the bioavailability in series [4] is 74%.

As a reminder, the pIC50 is the negative decadic logarithm of the IC50, by convention in mol/L. For orientation: half-life means the time needed for the level to fall by half in the phase considered. Low values mean rapid decline, high ones slow decline. In general, pKi refers to the negative decadic logarithm of the Ki, by convention in mol/L. Usually bioavailability stands for dose-corrected exposure relative to a reference, in per cent. A high value points to much systemic uptake.
